Assay results from ChEMBL document CHEMBL1148447, “Structure-activity study on a novel series of macrocyclic inhibitors of the hepatitis C virus NS3 protease leading to the discovery of BILN 2061” (J Med Chem, 2004).

What was measured:
Hepatitis C virus = assay: Inhibition of hepatitis C virus in a cell based HCV replicon assay.; assay type: functional, organism-based, Hepacivirus hominis
[1] = Inhibitory concentration against hepatitis C virus NS3 protease; parameters: species or system Hepacivirus hominis
[2] = Half-life period in rats after intravenous administration at 5 mg/kg; assay type: ADME, organism-based; parameters: dose 5 mg/kg, route intravenous; conditions: rat, in vivo
Summary of the method: (§1)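 Rats received an intravenous bolus of 5 mg/kg in PEG400/water (70:30). Half-life, Vss and plasma clearance were taken from plasma levels. Bioavailability was derived by comparison with oral gavage dosing at 20 mg/kg in the same vehicle.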

[3] = Area under the plasma concentration-time curve in rats after oral administration at 20 mg/kg; assay type: ADME, organism-based; parameters: dose 20 mg/kg, route oral; conditions: rat
Summary of the method: (§2)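 Rats dosed by oral gavage at 20 mg/kg in PEG400/water (70:30). Cmax and AUC0-∞ were taken from the plasma concentration–time profile.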

[4] = Maximum plasma concentration in rats following oral administration at 20 mg/kg; assay type: ADME, organism-based; parameters: dose 20 mg/kg, route oral; conditions: rat; summary of the method: as §2
Rattus norvegicus [5] = assay: Bioavailability in rat (dose 5 mg/kg i.v.); assay type: functional, organism-based; summary of the method: as §1
Rattus norvegicus [6] = assay: Bioavailability from rat plasma at a single oral dose of 25 mg/kg; assay type: ADME, organism-based; conditions: in vivo
[7] = Half-life from rat plasma at a single oral dose of 25 mg/kg; assay type: ADME, organism-based; parameters: dose 25 mg/kg, route oral
[8] = Area under the plasma concentration-time curve in rats after oral administration at 25 mg/kg; assay type: ADME, organism-based; parameters: dose 25 mg/kg, route oral; conditions: rat, read-out: AUC 0-infinity
Rattus norvegicus [9] = assay: Plasma clearance after intravenous administration at 5 mg/kg in rats; assay type: functional; summary of the method: as §1
[10] = Maximum plasma concentration in rats after oral administration at 20 mg/kg; assay type: ADME, organism-based; parameters: dose 20 mg/kg, route oral; conditions: rat; summary of the method: as §2
[11] = Vss was determined; assay type: ADME, organism-based; conditions: rat, in vivo; read-out: Vss; summary of the method: as §1
[12] = Area under the plasma concentration-time curve in rats following oral administration at 20 mg/kg; assay type: ADME, organism-based; parameters: dose 20 mg/kg, route oral; conditions: rat; summary of the method: as §2

EC50 (Hepatitis C virus) [nM] | IC50 [1] [nM] | Structure (SMILES) | further results
0.8 | 2.5 | CNc1nc(-c2cc(O[C@@H]3C[C@H]4C(=O)N[C@]5(C(=O)O)C[C@H]5/C=C\CCCCC[C@H](NC(=O)OC5CCCC5)C(=O)N4C3)c3ccc(OC)cc3n2)cs1 | 
9.5 | 5.1 | COc1ccc2c(O[C@@H]3C[C@H]4C(=O)N[C@]5(C(=O)O)C[C@H]5/C=C\CCCCC[C@H](NC(=O)OC(C)(C)C)C(=O)N4C3)cc(-n3cccc3)nc2c1 | 
1.2 | 2.2 | COc1ccc2c(O[C@@H]3C[C@H]4C(=O)N[C@]5(C(=O)O)C[C@H]5/C=C\CCCCC[C@H](NC(=O)OC5CCCC5)C(=O)N4C3)cc(-n3ccc(C)n3)nc2c1 | 
6 | 6.4 | CNc1nc(-c2cc(O[C@@H]3C[C@H]4C(=O)N[C@]5(C(=O)O)C[C@H]5/C=C\CCCCC[C@H](NC(=O)OC(C)(C)C)C(=O)N4C3)c3ccc(OC)cc3n2)cs1 | 
4.5 | 4.8 | COc1ccc2c(O[C@@H]3C[C@H]4C(=O)N[C@]5(C(=O)O)C[C@H]5/C=C\CCCCC[C@H](NC(=O)OC(C)(C)C)C(=O)N4C3)cc(-c3csc(NC(C)=O)n3)nc2c1 | half-life [2]: 48 min; AUC [3]: 0.3 µM·h; Cmax [4]: 300 nM; bioavailability (Rattus norvegicus [5]): 8%
0.6 | 2.8 | COc1ccc2c(O[C@@H]3C[C@H]4C(=O)N[C@]5(C(=O)O)C[C@H]5/C=C\CCCCC[C@H](NC(=O)OC5CCC5)C(=O)N4C3)cc(-c3csc(NC(C)=O)n3)nc2c1 | 
13 | 4.7 | COc1ccc2c(O[C@@H]3C[C@H]4C(=O)N[C@]5(C(=O)O)C[C@H]5/C=C\CCCCC[C@H](NC(=O)OC(C)(C)C)C(=O)N4C3)cc(-n3ccnc3)nc2c1 | 
77 | 11 | COc1ccc2c(O[C@@H]3C[C@H]4C(=O)N[C@]5(C(=O)O)C[C@H]5/C=C\CCCCC[C@H](NC(=O)OC(C)(C)C)C(=O)N4C3)cc(-c3ccccc3)nc2c1 | F (Rattus norvegicus [6]): 2%; half-life [7]: 24 min; AUC [8]: 0.2 µM·h
 | 3 | COc1ccc2c(O[C@@H]3C[C@H]4C(=O)N[C@]5(C(=O)O)C[C@H]5/C=C\CCCCC[C@H](NC(=O)OC5CCCC5)C(=O)N4C3)cc(-c3csc(NC(C)C)n3)nc2c1 [CILUPREVIR] | half-life [2]: 78 min; C1 (Rattus norvegicus [9]): 13 mL/min/kg; AUC [3]: 12.5 µM·h; Cmax [10]: 2500 nM; bioavailability (Rattus norvegicus [5]): 42%; Vd [11]: 1 L/kg
200 | 12 | COc1ccc2c(O[C@@H]3C[C@H]4C(=O)N[C@]5(C(=O)O)C[C@H]5/C=C\CCCCC[C@H](NC(=O)OC(C)(C)C)C(=O)N4C3)cc(-c3nnc(C)o3)nc2c1 | 
20 | 22 | COc1ccc2c(O[C@@H]3C[C@H]4C(=O)N[C@]5(C(=O)O)C[C@H]5/C=C\CCCCC[C@H](NC(=O)OC(C)(C)C)C(=O)N4C3)cc(-n3cc(C)cn3)nc2c1 | 
3.9 | 5.5 | COc1ccc2c(O[C@@H]3C[C@H]4C(=O)N[C@]5(C(=O)O)C[C@H]5/C=C\CCCCC[C@H](NC(=O)OC(C)(C)C)C(=O)N4C3)cc(-n3cccn3)nc2c1 | 
 | 170 | C=C[C@@H]1C[C@]1(NC(=O)C1CC(Oc2ccnc3ccccc23)CN1C(=O)[C@@H](NC(=O)[C@@H](NC(C)=O)c1ccccc1)C(C)C)C(=O)O (single isomer, unassigned) | 
1200 | 24 | COc1ccc2c(O[C@@H]3C[C@H]4C(=O)N[C@]5(C(=O)O)C[C@H]5/C=C\CCCCC[C@H](NC(=O)OC(C)(C)C)C(=O)N4C3)ccnc2c1 | 
3.2 | 5.5 | COc1ccc2c(O[C@@H]3C[C@H]4C(=O)N[C@]5(C(=O)O)C[C@H]5/C=C\CCCCC[C@H](NC(=O)OC(C)(C)C)C(=O)N4C3)cc(-c3csc(N)n3)nc2c1 | 
3.4 | 3.6 | COc1ccc2c(O[C@@H]3C[C@H]4C(=O)N[C@]5(C(=O)O)C[C@H]5/C=C\CCCCC[C@H](NC(=O)OC5CCCC5)C(=O)N4C3)cc(-n3cccc3)nc2c1 | 
0.4 | 2.5 | COc1ccc2c(O[C@@H]3C[C@H]4C(=O)N[C@]5(C(=O)O)C[C@H]5/C=C\CCCCC[C@H](NC(=O)OC5CCCC5)C(=O)N4C3)cc(-c3csc(NC(C)=O)n3)nc2c1 | 
4 | 3 | COc1ccc2c(O[C@@H]3C[C@H]4C(=O)N[C@]5(C(=O)O)C[C@H]5/C=C\CCCCC[C@H](NC(=O)OC(C)(C)C)C(=O)N4C3)cc(-n3ccc(C)n3)nc2c1 | 
1.1 | 2.2 | COc1ccc2c(O[C@@H]3C[C@H]4C(=O)N[C@]5(C(=O)O)C[C@H]5/C=C\CCCCC[C@H](NC(=O)OC5CCCC5)C(=O)N4C3)cc(-n3cccn3)nc2c1 | 
39 | 14 | COc1ccc2c(O[C@@H]3C[C@H]4C(=O)N[C@]5(C(=O)O)C[C@H]5/C=C\CCCCC[C@H](NC(=O)OC(C)(C)C)C(=O)N4C3)cc(-n3cnc(C)c3)nc2c1 | 
1 | 2.9 | CCNc1nc(-c2cc(O[C@@H]3C[C@H]4C(=O)N[C@]5(C(=O)O)C[C@H]5/C=C\CCCCC[C@H](NC(=O)OC5CCCC5)C(=O)N4C3)c3ccc(OC)cc3n2)cs1 | Cmax [4]: 1000 nM; AUC [12]: 7.2 µM·h
 | 13 | C=C[C@@H]1C[C@]1(NC(=O)C1CC(Oc2cc(-c3ccccc3)nc3ccccc23)CN1C(=O)[C@@H](NC(=O)[C@@H](NC(C)=O)c1ccccc1)C(C)C)C(=O)O (single isomer, unassigned) | 
1900 | 0.5 | C=C[C@@H]1C[C@]1(NC(=O)[C@@H]1C[C@@H](Oc2cc(-c3ccccc3)nc3ccccc23)CN1C(=O)[C@@H](NC(=O)[C@@H](NC(=O)[C@@H](CCC(=O)O)NC(=O)[C@H](CC(=O)O)NC(C)=O)c1ccccc1)C(C)(C)C)C(=O)O | 
20 | 1.4 | COc1ccc2c(O[C@@H]3C[C@H]4C(=O)N[C@]5(C(=O)O)C[C@H]5/C=C\CCCCC[C@H](NC(=O)N[C@H](C)C(C)(C)C)C(=O)N4C3)cc(-c3csc(NC(C)=O)n3)nc2c1 | 
1.6 | 3.5 | COc1ccc2c(O[C@@H]3C[C@H]4C(=O)N[C@]5(C(=O)O)C[C@H]5/C=C\CCCCC[C@H](NC(=O)OC5CCCC5)C(=O)N4C3)cc(-c3csc(N)n3)nc2c1 | 
